Runt-SMMHC FRET = Runt domain-CBFb-SMMHC interaction inhibition. Q01196+Q13951. Cerulean-Runt/Venus-CBFb-SMMHC FRET ratio 530/480, 1 h. inhibition, % at 20 µM. 0.74% of 220,000 active;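 active = mean inhibition across duplicate retests at 20 µM reaching about 50%, limit read from the data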;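 note: 0% = DMSO wells and 100% = wells with excess untagged CBFb-SMMHC; inhibitors lower the FRET ratio by blocking Runt binding to CBFb-SMMHC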
Runt-CBFb FRET = blocks binding of human RUNX1 Runt domain to CBFb | Cerulean-Runt/Venus-CBFb FRET ratio 530/480, 1 h | inhibition, % at 20 µM | AID 1496 | 0.46% of 220,000 active;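 active = inhibition over about 50% at 20 µM in the single-dose screen, limit read from the data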;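 note: 0% = DMSO wells and 100% = excess unlabeled CBFb competitor control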
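Reagent – Venus-CBFb binding partner, 100 nM · Assay system – Cerulean-tagged RUNX1 Runt domain (FRET donor) fusion protein · Input – 100 nM per protein · Incubation – two 1 h room-temperature incubations shielded from light · Measured by – FRET fluorescence · Medium – Tris buffer pH 7.5 with salts and BSA · Benchmarks – unlabeled CBFb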
KLK7 zymogen act = activators of human kallikrein-7 zymogen; purified proKLK7, EDANS-DABCYL substrate fluorescence; 100% is mature enzyme control, 0% vehicle; activation, % at 7 µM; 0.9% of 370,000 active; AID 652039;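 active = activation above the mean of all tested compounds plus 3 SD, computed per campaign excluding outliers beyond control limits, cut at about 13% in these data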
Target sequence (P49862 whole entry, looked up): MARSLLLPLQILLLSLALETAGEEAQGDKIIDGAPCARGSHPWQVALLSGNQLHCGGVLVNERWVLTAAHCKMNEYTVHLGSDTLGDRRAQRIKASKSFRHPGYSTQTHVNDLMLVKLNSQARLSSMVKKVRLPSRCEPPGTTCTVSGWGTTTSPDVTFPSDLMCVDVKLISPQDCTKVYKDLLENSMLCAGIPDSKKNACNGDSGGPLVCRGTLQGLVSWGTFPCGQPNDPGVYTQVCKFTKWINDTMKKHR
RanGTP-Imp inh = disruptors of Ran-importin-beta complex formation – biochemical, FRET, CFP-Ran, YFP-importin-beta, homogeneous, primary screen. inhibition, % (test concentration not listed). 1.1% of 300,000 active. AID 2216. cell-free CFP-Ran/YFP-importin-beta FRET ratio;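 active = more than half of the replicate wells show a fall in the fluorescence ratio signal beyond about 16%, limit read from the data, passing the limit was not always enough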;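 note: 0% = DMSO wells and 100% = Ran loaded with GDP instead of GTP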
Wee1 degr inh = blocks degradation of human Wee1 kinase. HeLa Luc-Wee1K328M stability, luciferase luminescence; 100% = proteasome inhibitor MG132 effect. P30291. reporter increase, % at 5 µM. AID 1321. 1.2% of 220,000 active;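 active = activation above the mean of all tested compounds plus 3 SD, set per screening run, cut at about 8.8% in these data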;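 note: cells exposed to compound for 20 h before luminescence read; 0% = DMSO alone and 100% = MG132 at 30 µM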
AI-2 QS modul = Vibrio harveyi AI-2 quorum sensing modulation; Vibrio harveyi JMH597 AI-2 luminescence/OD600 ratio, 9 h; stronger effect = lower value; strain lacks LuxN and CqsS sensors; 0 = neutral-control median; activity change, % at 7.5 µM; 0.4% of 300,000 active; AID 2094; in the data active = activity change below about -75%, passing the limit was not always enough;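 note: luminescence divided by OD600 gain over 9 h not by final OD600 alone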
YIC FRET counter = counter-screen for RanGTP-importin-beta inhibitors: YIC FRET probe. shares compounds with RanGTP-Imp inh. Purified YIC probe, intramolecular FRET ratio YFP/CFP. IC50, µM. 40% of 1,000 active. AID 435026;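 active = fitted half-maximal inhibitory concentration no more than tenfold above the top dose tested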
Active calls of the source: *; . = no result given. Most compounds without a hit are left out; they make up all but 2.9% or so of the library.

SMILES	Runt-SMMHC FRET	Runt-CBFb FRET	KLK7 zymogen act	RanGTP-Imp inh	Wee1 degr inh	AI-2 QS modul	YIC FRET counter
Cn1c(N)c(C(=O)COC(=O)C2(c3ccc(F)cc3)CCCC2)c(=O)n(C)c1=O	-1.2	-4.4	-0.1	21.8*	-0.3	21.1	>50
CCN(CC)CCNC(=O)C(=O)Nc1cc2c3c(c1)CCC(=O)N3CCC2	.	.	0.9	-1.2	.	-7.1	.
COc1ccc(C(=O)CN2Cc3ccccc3C2=N)cc1	0.3	0.6	1.1	1.0	-0.2	11.0	.
COC(=O)C1=C(C)N(C)C(=NCc2cc(OC)c(OC)c(OC)c2)NC1c1ccc(C(F)(F)F)cc1 (configuration not stated)	.	.	-0.2	.	.	.	.
Cc1c(CC(=O)O)c(=O)oc2c(C)c3occ(-c4ccc(Br)cc4)c3cc12	.	.	-1.5	28.4*	.	-0.4	>26
COc1cc2oc(=O)ccc2c(OC)c1CC(O)C(C)(C)O (configuration not stated)	1.4	1.9	1.6	3.1	.	6.1	.
Cc1ccc(OCC(=O)c2cc(C)n(CC(F)(F)F)c2C)c([N+](=O)[O-])n1	9.4	17.4	1.1	19.8*	-1.8	42.3	>50
COc1ccc(Cn2c(O)c(C=Nc3ccc(OC)cc3)c3ccccc3c2=O)cc1	-24.9	-165.7	0.3	29.0*	-0.8	17.4	>26
COc1cc(/C(O)=C(\C#N)c2nc3ccccc3[nH]2)cc(OC)c1OC	.	.	-4.2	40.3*	.	5.4	7.43*
COc1ccc(CCNC(=O)c2cc3c(=O)n4ccccc4nc3n(C3CCCCC3)c2=N)cc1OC	.	.	-0.6	23.5*	.	14.6	25.9*
COc1ccc(-c2nnc(SCc3nnc(-c4ccc(Cl)cc4)o3)n2-c2ccccc2)cc1	-4.2	-0.4	-0.3	2.3	2.1	39.7	.
CC1=CC(C)C(/C=N/N=C(N)N)C(C)C1 (configuration not stated)	-5.1	0.9	0.6	-0.6	0.7	27.5	.
COc1ccc(NC(=O)COC(C)=O)cc1Cl	-1.1	1.0	-0.1	20.6*	-1.9	2.7	>50
Cc1ccc(CS(=O)(=O)CC(C)(O)c2ccccc2)cc1 (configuration not stated)	.	.	0.7	0.2	.	1.2	.
CCOC(=O)COc1nc(-c2ccco2)cc(-c2ccco2)c1C#N	3.7	6.0	-47.8	3.6	-1.6	3.5	.
O=C(/C=C/c1ccccc1)NCCc1nc2ccccc2[nH]1	3.6	-2.1	-0.2	0.7	1.6	2.1	.
CCOC(=O)Nc1ccc(OC(=O)Oc2ccc(NC(=O)OCC)cc2)cc1	.	.	0.3	.	.	.	.
CC(C)(C)CC(=O)Nc1nnc(SCC(=O)N2CCCCC2)s1	.	.	-0.2	-0.7	.	.	.
CCOc1ccc(C(=O)c2cc3ccc(O)cc3oc2=O)cc1	90.0*	86.5*	0.1	52.7*	0.8	38.2	7.96*
Cn1nnnc1SCC(=O)Nc1nn(-c2ccccc2)nc1C(N)=O	-2.9	1.4	-0.6	17.5*	-2.3	30.2	>50
CC(c1nc2ccccc2n1Cc1ccccc1)N1CCCCC1 (configuration not stated)	.	.	-0.6	25.9*	.	6.8	>50
O=C(c1ccco1)N1CCN(C(=O)c2ccco2)CC1	.	.	-0.1	.	.	.	.
Cc1nn(C)c(Oc2ccc(Cl)cc2)c1C(=O)O	4.3	0.3	0.1	23.2*	0.1	9.0	>50
N=c1c(S(=O)(=O)c2ccc(Br)cc2)cc2c(=O)n3ccccc3nc2n1C1CCCCC1	.	.	-1.0	21.8*	.	10.8	>50

Source: PubChem BioAssay (several laboratories)
